Experimental findings from ChEMBL document CHEMBL1158804, “Lupane triterpenoids from Maytenus species” (J Nat Prod, 2005) are described below.

One assay concerns Staphylococcus aureus. In words: Antibacterial activity against Staphylococcus aureus ATCC 6538 up to 40 ug/mL by broth microdilution method. It is filed as functional, organism-based. In a few lines:
(§1)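 Compounds are dissolved in DMSO. The minimal inhibitory concentration is estimated by broth microdilution.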
Background: In broth dilution the organism is exposed to a series of concentrations in liquid medium.

Assay [1] deals with Staphylococcus epidermidis. The experiment in a line: Antibacterial activity against Staphylococcus epidermidis CECT 232 up to 40 ug/mL by broth microdilution method. It counts as functional, organism-based. In a few lines: as §1
In assay [2] the test system is Staphylococcus saprophyticus. In words: Antibacterial activity against Staphylococcus saprophyticus CECT 235 up to 40 ug/mL by broth microdilution method. It is filed as functional, organism-based. The procedure, abridged:
as §1

A further assay deals with Enterococcus faecalis. The experiment in a line: Antibacterial activity against Enterococcus faecalis CECT 795 up to 40 ug/mL by broth microdilution method. It counts as functional, organism-based. In a few lines: as §1
For the next assay, the system named is Bacillus subtilis. The experiment in a line: Antibacterial activity against Bacillus subtilis CECT 39 up to 40 ug/mL by broth microdilution method. It counts as functional, organism-based. The procedure, abridged: as §1
The test system of a further assay is Bacillus cereus. In words: Antibacterial activity against Bacillus cereus CECT 496 up to 40 ug/mL by broth microdilution method. It is filed as functional, organism-based. In a few lines:
as §1

The test system of the next assay is Bacillus pumilus. The experiment in a line: Antibacterial activity against Bacillus pumilus CECT 29 up to 40 ug/mL by broth microdilution method. It is filed as functional, organism-based. The procedure, abridged: as §1
The next assay has as its system Priestia megaterium. The experiment in a line: Antibacterial activity against Bacillus megaterium CECT 44 up to 40 ug/mL by broth microdilution method. It counts as functional, organism-based. In a few lines: as §1
Assay [3] concerns Mycolicibacterium smegmatis. In words: Antibacterial activity against Mycobacterium smegmatis CECT 3032 up to 40 ug/mL by broth microdilution method. It counts as functional, organism-based. The procedure, abridged: as §1
In the next assay the test system is Escherichia coli. The experiment in a line: Antibacterial activity against Escherichia coli CECT 99 up to 40 ug/mL by broth microdilution method. It counts as functional, organism-based. The procedure, abridged: as §1
In the next assay the test system is Proteus mirabilis. The experiment in a line: Antibacterial activity against Proteus mirabilis CECT170 up to 40 ug/mL by broth microdilution method. It counts as functional, organism-based. In a few lines:
as §1

In the next assay the test system is Salmonella. The experiment in a line: Antibacterial activity against Salmonella sp. CECT 456 up to 40 ug/mL by broth microdilution method. It counts as functional, organism-based. The procedure, abridged:
as §1

For the next assay, the system named is Pseudomonas aeruginosa. The experiment in a line: Antibacterial activity against Pseudomonas aeruginosa AK 958 up to 40 ug/mL by broth microdilution method. It counts as functional, organism-based. The procedure, abridged: as §1
In a further assay the test system is Candida albicans. In words: Antifungal activity against Candida albicans UBC1 up to 40 ug/mL by broth microdilution method. It is filed as functional, organism-based. The procedure, abridged: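 The yeast is grown on Sabouraud agar at 37 °C. Compounds are dissolved in DMSO, and the minimal inhibitory concentration is estimated by broth microdilution.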
A further assay concerns HeLa. In words: Cytotoxicity against human HeLa cells after 48 hrs by MTT assay. It counts as functional, cell-based. The procedure, abridged:
(§2)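 Monolayers are cultured in DMEM with 5% fetal calf serum and 1% penicillin-streptomycin at 37 °C, 5% CO2 and 90% humidity. Exponentially growing cells (2 × 10^4 cells/well) are exposed to a range of compound concentrations for 48 h at 37 °C. Viability is read by colorimetric MTT reduction.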
(Formazan colour is commonly taken as a measure of viable cells.)

In another assay the test system is HEp-2. In words: Cytotoxicity against human Hep2 cells after 48 hrs by MTT assay. It is filed as functional, cell-based. Particulars: HEp-2, 48 h. In a few lines:
as §2

In another assay the test system is Vero. The experiment in a line: Cytotoxicity against african green monkey Vero cells after 48 hrs by MTT assay. It is filed as cell-based. Particulars: Chlorocebus sabaeus. The procedure, abridged: as §2

≈ marks a conversion by molar mass, not a printed value. Calls of active or inactive are those of the source. The calls are words filed in the database; no cut-off is given here. A value given as a limit tells only on which side of the number the result lay.

As a reminder, the IC50 is the midpoint of a concentration-inhibition curve. On to `C=C(C)[C@@H]1CC[C@]2(C)CC[C@]3(C)[C@@H](CC[C@@H]4[C@@]5(C)[C@@H](O)C[C@@H](O)C(C)(C)[C@@H]5CC[C@]43C)[C@@H]12`, for which the result (with Staphylococcus aureus; in [1]; in assay [2]; with Enterococcus faecalis; in the assay with Bacillus subtilis; in the assay on Bacillus cereus) was inactive. The result (in the assay with Bacillus pumilus; in the assay on Priestia megaterium; in assay [3]; with Escherichia coli; in the assay on Proteus mirabilis; with Salmonella) was inactive. The outcome in the assay on Pseudomonas aeruginosa and in the assay with Candida albicans was inactive. Moreover, the IC50 with HeLa, in the assay with HEp-2 and in the assay on Vero was over 10 µg/mL in each case.

Consider `C=C(C)[C@@H]1CC[C@@]2(C)[C@H]1[C@@H]1CC[C@@H]3[C@@]4(C)CCC(=O)C(C)(C)[C@@H]4[C@H](O)C[C@@]3(C)[C@]1(C)C[C@@H]2O` [RESINONE], for which the outcome (in the assay with Staphylococcus aureus; in [1]; in assay [2]; in the assay with Enterococcus faecalis; in the assay with Bacillus subtilis; in the assay on Bacillus cereus) was inactive. Moreover, the outcome (in the assay on Bacillus pumilus; with Priestia megaterium; in assay [3]; in the assay on Escherichia coli; with Proteus mirabilis; in the assay on Salmonella) was inactive. Further, the result in the assay on Pseudomonas aeruginosa and with Candida albicans was inactive. For the same compound, the IC50 in the assay on HeLa, with HEp-2 and in the assay on Vero was over 10 µg/mL throughout.

Regarding `C=C(CO)[C@@H]1CC[C@]2(CO)CC[C@]3(C)[C@@H](CC[C@@H]4[C@@]5(C)CCC(=O)C(C)(C)[C@@H]5CC[C@]43C)[C@@H]12`, the result (in the assay on Staphylococcus aureus; in assay [1]; in assay [2]; in the assay on Enterococcus faecalis; with Bacillus subtilis; with Bacillus cereus) was inactive. For the same compound, the result (with Bacillus pumilus; in the assay with Priestia megaterium; in [3]; with Escherichia coli; in the assay on Proteus mirabilis; with Salmonella) was inactive. Besides, the result in the assay on Pseudomonas aeruginosa and in the assay with Candida albicans was inactive. In addition, the IC50 is 4 µg/mL (≈ 8.76 µM) with HeLa, 7.1 µg/mL (≈ 15.5 µM) in the assay with HEp-2 and over 10 µg/mL in the assay with Vero.

Take `C=C(C)[C@@H]1CC[C@]2(C)CC[C@]3(C)[C@H](CC[C@@H]4[C@@]5(C)CC[C@H](O)C(C)(C)[C@@H]5CC[C@]43C)[C@@H]12` [LUPEOL]: the outcome (with Staphylococcus aureus; in assay [1]; in [2]; in the assay on Enterococcus faecalis; in the assay on Bacillus subtilis; with Bacillus cereus) was inactive. Besides, the outcome (in the assay with Bacillus pumilus; with Priestia megaterium; in assay [3]; with Escherichia coli; with Proteus mirabilis; in the assay with Salmonella) was inactive. Further, the outcome in the assay with Pseudomonas aeruginosa and in the assay on Candida albicans was inactive. Further, the IC50 in the assay on HeLa, with HEp-2 and with Vero was over 10 µg/mL in each case.

On to `C=C(C)[C@@H]1CC[C@]2(CO)CC[C@]3(C)[C@@H](CC[C@@H]4[C@@]5(C)CCC(=O)C(C)(C)[C@@H]5[C@H](O)C[C@]43C)[C@@H]12`, for which the result (in the assay on Staphylococcus aureus; in [1]; in [2]; in the assay on Enterococcus faecalis; in the assay on Bacillus subtilis; in the assay with Bacillus cereus) was inactive. For the same compound, the result (in the assay on Bacillus pumilus; in the assay with Priestia megaterium; in assay [3]; in the assay on Escherichia coli; in the assay on Proteus mirabilis; in the assay on Salmonella) was inactive. Further, the result in the assay on Pseudomonas aeruginosa and in the assay with Candida albicans was inactive. For the same compound, the IC50 with HeLa, with HEp-2 and in the assay on Vero was over 10 µg/mL throughout.

For `C=C(C)[C@@H]1CC[C@]2(C)CC[C@]3(C)[C@@H](C[C@@H](O)[C@@H]4[C@@]5(C)[C@H](O)C[C@H](O)C(C)(C)[C@@H]5CC[C@]43C)[C@@H]12` [NEPETICIN], the result (with Staphylococcus aureus; in assay [1]; in assay [2]; in the assay with Enterococcus faecalis; in the assay on Bacillus subtilis; in the assay with Bacillus cereus) was inactive. The result (in the assay with Bacillus pumilus; with Priestia megaterium; in [3]; in the assay with Escherichia coli; in the assay on Proteus mirabilis; with Salmonella) was inactive. Also, the outcome in the assay on Pseudomonas aeruginosa and in the assay with Candida albicans was inactive. The IC50 with HeLa, in the assay with HEp-2 and in the assay with Vero was under 10 µg/mL in each case.

Regarding `C=C(C)[C@@H]1CC[C@]2(CO)CC[C@]3(C)[C@H](CC[C@@H]4[C@@]5(C)CC[C@H](OC(=O)/C=C/c6ccc(O)c(O)c6)C(C)(C)[C@@H]5CC[C@]43C)[C@@H]12`, the outcome (in the assay on Staphylococcus aureus; in assay [1]; in assay [2]; in the assay with Enterococcus faecalis; in the assay on Bacillus subtilis; with Bacillus cereus) was inactive. For the same compound, the outcome (with Bacillus pumilus; with Priestia megaterium; in assay [3]; in the assay on Escherichia coli; in the assay on Proteus mirabilis; with Salmonella) was inactive. The result with Pseudomonas aeruginosa and in the assay on Candida albicans was inactive. Besides, the IC50 in the assay with HeLa, with HEp-2 and in the assay on Vero was over 10 µg/mL throughout.
